A short description of data set [1]: Toxicity in BALB/c nude mouse xenografted with human SK-OV-3 cells assessed as body weight loss at 20 mg/kg, iv once a week for 3 weeks relative to irinotecan. The format is organism-based. Conditions: in vivo, 504 h. The method in brief: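 Five-week-old female BALB/c nude mice; 1.0×10^7 SK-OV-3 cells injected subcutaneously in the dorsal region. […] Tumour volume (AB²/2, calipers) and body weight recorded every other day; tumours weighed at end, inhibition rate calculated.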
(In general: In xenograft studies the graft and the host belong to different species.)

Data set [2] in a line: Toxicity in BALB/c nude mouse xenografted with human SK-OV-3 cells assessed as organ related toxicity on heart morphology at 20 mg/kg, iv once a week for 3 weeks by H and E staining-based fluorescence microscopy. The format is organism-based. Conditions: in vivo, 504 h. A digest of the protocol:
(§1)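 In the SK-OV-3 xenograft mice dosed iv weekly for three weeks, liver, heart, lung, kidney and spleen were collected at study end. Sections were dewaxed, stained with Harris haematoxylin then eosin-phloxine for 1 min, dehydrated, mounted, and examined by microscopy for tissue morphology.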

Data set [3] can be described thus: Toxicity in BALB/c nude mouse xenografted with human SK-OV-3 cells assessed as organ related toxicity on liver morphology at 10 mg/kg, iv once a week for 3 weeks by H and E staining-based fluorescence microscopy. Format: organism-based. Conditions: in vivo, 504 h. A digest of the protocol:
as §1

Data set [4] has as its system SK-OV-3. Description: Induction of apoptosis in human SK-OV-3 cells assessed as early apoptotic cells at 10 uM incubated for 24 hrs by AnnexinV-FITC and propidium iodide staining based flow cytometry analysis (reference value: 1.93%). The format is functional. Background: In flow cytometry, cells or beads pass a laser one at a time.
In data set [5] the test system is SK-OV-3. Description: Induction of apoptosis in human SK-OV-3 cells assessed as late apoptotic cells at 5 uM incubated for 24 hrs by AnnexinV-FITC and propidium iodide staining based flow cytometry analysis (reference value: 0.89%). The format is functional.
For the next data set, the system named is U2OS. Kind of data set: Potency index, ratio of irinotecan IC50 to compound IC50 for cytotoxicity against human U2OS cells assessed as reduction in cell growth by MTT assay. Format: functional. In general terms: Tetrazolium assays rely on reduction of a dye to a coloured formazan, in cell work by metabolically active cells.
The nature of data set [6]: Toxicity in BALB/c nude mouse xenografted with human SK-OV-3 cells assessed as organ related toxicity on lung morphology at 20 mg/kg, iv once a week for 3 weeks by H and E staining-based […]. Conditions: in vivo, 504 h.

For the compound `CCOP(=O)(OCC)C(Nc1ccc(CCCC(=O)OC2(CC)C(=O)OCc3c2cc2n(c3=O)Cc3c-2nc2ccc(OC(=O)N4CCC(N5CCCCC5)CC4)cc2c3CC)cc1)c1ccc(F)cc1` (configuration not stated), the Activity result is given as “Non-Toxic” in data set [1]; “Non-Toxic” in data set [2]; “Non-Toxic” in data set [3]; 25.47% in the data set with SK-OV-3 [4]; 2.62% in the data set on SK-OV-3 [5]; “Non-Toxic” in data set [6]. In addition, the “Ratio IC50” value with U2OS was 5.4.

These data come from ChEMBL document CHEMBL4680173 (Eur J Med Chem, 2020).
